# Data: ChEMBL document CHEMBL1165965, “Synthesis and structure-activity relationships of 1,2,3,4-tetrahydropyrido[2,3-b]pyrazines as potent and selective inhibitors of the anaplastic lymphoma kinase” (Bioorg Med Chem, 2010)
# Tests used:
# [1] = target: Cyclin-dependent kinase 15 (Homo sapiens) (UniProt Q96Q40); assay: Inhibition of PFTAIRE2 at 1 uM
# [2] = target: Glycogen synthase kinase-3 alpha (Homo sapiens) (UniProt P49840); assay: Inhibition of GSK3A at 1 uM
# Summary of the method: (§1)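 Single-concentration screen on the Ambit KINOMEscan platform, run against a panel of 250–400 kinases. Per-kinase inhibition was also summarized as S(90), the fraction of kinases inhibited by more than 90%.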
# [3] = target: BMP-2-inducible protein kinase (Homo sapiens) (UniProt Q9NSY1); assay: Inhibition of BIKE at 1 uM
# Summary of the method: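 Ambit KINOMEscan screen at a single concentration across a 250–400 kinase panel, recorded as percent inhibition. Selectivity was expressed as S(90), the fraction of kinases inhibited >90%.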
# [4] = target: T1, Serine/threonine-protein kinase MAK (Homo sapiens) (UniProt P20794); assay: Inhibition of MAK at 1 uM
# T1 sequence (whole entry): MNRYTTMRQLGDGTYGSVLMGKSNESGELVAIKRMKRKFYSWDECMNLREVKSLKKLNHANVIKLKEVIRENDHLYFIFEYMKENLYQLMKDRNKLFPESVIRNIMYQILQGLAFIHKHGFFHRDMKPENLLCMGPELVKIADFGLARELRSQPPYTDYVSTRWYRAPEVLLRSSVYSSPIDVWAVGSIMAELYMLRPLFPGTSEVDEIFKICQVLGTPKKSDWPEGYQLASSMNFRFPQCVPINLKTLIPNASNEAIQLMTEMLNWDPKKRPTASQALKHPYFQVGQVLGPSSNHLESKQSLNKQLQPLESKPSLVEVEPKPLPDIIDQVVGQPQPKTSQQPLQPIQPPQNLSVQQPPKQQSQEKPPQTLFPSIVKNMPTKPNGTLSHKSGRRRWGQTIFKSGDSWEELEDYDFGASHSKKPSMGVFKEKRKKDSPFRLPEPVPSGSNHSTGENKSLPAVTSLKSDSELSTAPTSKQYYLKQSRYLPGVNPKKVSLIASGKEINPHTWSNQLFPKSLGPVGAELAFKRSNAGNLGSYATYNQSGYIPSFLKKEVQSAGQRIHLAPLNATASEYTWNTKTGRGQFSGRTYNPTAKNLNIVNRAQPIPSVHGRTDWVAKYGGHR
# [5] = target: Ephrin type-A receptor 5 (Homo sapiens) (UniProt P54756); assay: Inhibition of EPHA5 at 1 uM
# Summary of the method: (§2)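 Single-concentration screen using Ambit Bioscience KINOMEscan technology across a panel of 250–400 kinases. Per-kinase inhibition from this screen was summarized as S(90), the fraction of kinases inhibited by more than 90%.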
# [6] = target: Phosphorylase b kinase gamma catalytic chain, skeletal muscle/heart isoform (Homo sapiens) (UniProt Q16816); assay: Inhibition of PHKG1 at 1 uM
# [7] = target: Serine/threonine-protein kinase pim-2 (Homo sapiens) (UniProt Q9P1W9); assay: Inhibition of PIM2 at 1 uM
# [8] = target: Serine/threonine-protein kinase 32C (Homo sapiens) (UniProt Q86UX6); assay: Inhibition of YANK3 at 1 uM
# [9] = target: T2, Ephrin type-B receptor 3 (Homo sapiens) (UniProt P54753); assay: Inhibition of EPHB3 at 1 uM; summary of the method: as §2
# T2 sequence (whole entry): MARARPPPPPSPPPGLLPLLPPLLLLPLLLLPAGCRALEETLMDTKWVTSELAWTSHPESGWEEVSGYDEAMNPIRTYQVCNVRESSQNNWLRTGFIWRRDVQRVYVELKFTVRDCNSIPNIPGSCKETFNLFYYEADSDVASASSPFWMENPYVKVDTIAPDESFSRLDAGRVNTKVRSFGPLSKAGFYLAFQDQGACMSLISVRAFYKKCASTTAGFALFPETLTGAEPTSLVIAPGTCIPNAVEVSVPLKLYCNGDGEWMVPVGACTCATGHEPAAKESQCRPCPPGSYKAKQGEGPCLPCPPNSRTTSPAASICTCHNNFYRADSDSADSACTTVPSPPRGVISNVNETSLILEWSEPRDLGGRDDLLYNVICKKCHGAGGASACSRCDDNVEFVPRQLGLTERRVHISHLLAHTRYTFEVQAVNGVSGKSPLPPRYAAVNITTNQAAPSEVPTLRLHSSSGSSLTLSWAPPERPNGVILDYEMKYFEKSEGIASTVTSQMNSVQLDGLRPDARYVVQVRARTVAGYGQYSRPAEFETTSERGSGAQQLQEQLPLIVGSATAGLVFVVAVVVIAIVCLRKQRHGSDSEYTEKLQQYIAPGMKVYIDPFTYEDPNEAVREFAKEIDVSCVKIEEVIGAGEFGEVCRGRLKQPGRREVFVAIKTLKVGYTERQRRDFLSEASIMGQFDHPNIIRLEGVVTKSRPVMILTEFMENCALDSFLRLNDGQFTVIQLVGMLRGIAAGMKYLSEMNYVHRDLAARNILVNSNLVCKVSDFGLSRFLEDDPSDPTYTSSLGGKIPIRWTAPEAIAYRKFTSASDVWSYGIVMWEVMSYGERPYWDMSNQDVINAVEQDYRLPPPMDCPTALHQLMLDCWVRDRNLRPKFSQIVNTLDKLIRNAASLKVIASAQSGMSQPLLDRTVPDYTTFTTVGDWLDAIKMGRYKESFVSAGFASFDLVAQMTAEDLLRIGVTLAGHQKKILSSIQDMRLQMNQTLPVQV
# [10] = target: Serine/threonine-protein kinase 25 (Homo sapiens) (UniProt O00506); assay: Inhibition of YSK1 at 1 uM
# [11] = test system: Mast/stem cell growth factor receptor Kit (Homo sapiens), P10721 [D816V]; assay: Inhibition of KIT D816V mutant at 1 uM; summary of the method: as §1
# Mast/stem cell growth factor receptor Kit (Homo sapiens), P10721 [D816V], sequence (P10721 whole entry D816V): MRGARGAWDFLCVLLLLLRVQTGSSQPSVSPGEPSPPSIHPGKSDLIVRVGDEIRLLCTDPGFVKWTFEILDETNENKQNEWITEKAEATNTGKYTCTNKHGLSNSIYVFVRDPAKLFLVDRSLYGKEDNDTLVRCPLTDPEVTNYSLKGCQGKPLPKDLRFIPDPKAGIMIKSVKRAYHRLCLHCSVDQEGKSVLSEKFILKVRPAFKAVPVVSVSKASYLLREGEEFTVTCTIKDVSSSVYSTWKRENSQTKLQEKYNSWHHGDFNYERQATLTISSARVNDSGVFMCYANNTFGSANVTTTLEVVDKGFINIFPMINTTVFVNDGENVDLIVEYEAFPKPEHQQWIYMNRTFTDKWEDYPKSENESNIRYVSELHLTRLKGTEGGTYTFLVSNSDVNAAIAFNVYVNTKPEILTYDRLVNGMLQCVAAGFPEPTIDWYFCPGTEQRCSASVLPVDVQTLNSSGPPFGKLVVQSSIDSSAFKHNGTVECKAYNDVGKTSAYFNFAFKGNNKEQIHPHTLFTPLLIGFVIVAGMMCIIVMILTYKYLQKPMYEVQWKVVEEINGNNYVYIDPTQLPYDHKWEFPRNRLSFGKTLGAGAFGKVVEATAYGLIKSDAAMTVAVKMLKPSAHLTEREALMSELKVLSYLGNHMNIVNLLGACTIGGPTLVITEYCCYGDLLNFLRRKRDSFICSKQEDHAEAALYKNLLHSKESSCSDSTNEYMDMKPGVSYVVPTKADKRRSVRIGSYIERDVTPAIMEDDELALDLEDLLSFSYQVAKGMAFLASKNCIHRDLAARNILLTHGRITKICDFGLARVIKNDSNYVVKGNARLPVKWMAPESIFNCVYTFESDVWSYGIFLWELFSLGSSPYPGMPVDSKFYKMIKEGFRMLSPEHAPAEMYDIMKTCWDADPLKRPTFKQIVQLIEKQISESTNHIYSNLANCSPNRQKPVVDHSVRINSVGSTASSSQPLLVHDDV
# Phosphorylase b kinase gamma catalytic chain, skeletal muscle/heart isoform (Homo sapiens), sequence (Q16816 whole entry, looked up, canonical isoform): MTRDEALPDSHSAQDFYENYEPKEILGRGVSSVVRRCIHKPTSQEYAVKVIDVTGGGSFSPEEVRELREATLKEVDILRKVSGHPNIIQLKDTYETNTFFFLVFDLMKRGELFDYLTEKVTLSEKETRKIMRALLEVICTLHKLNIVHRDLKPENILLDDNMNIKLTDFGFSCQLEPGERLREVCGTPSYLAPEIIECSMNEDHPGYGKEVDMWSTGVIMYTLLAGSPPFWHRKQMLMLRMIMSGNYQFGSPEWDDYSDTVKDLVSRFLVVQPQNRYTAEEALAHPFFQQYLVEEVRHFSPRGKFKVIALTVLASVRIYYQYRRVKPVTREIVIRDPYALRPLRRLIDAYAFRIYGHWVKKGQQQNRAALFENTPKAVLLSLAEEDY
# Serine/threonine-protein kinase 32C (Homo sapiens), sequence (Q86UX6 whole entry): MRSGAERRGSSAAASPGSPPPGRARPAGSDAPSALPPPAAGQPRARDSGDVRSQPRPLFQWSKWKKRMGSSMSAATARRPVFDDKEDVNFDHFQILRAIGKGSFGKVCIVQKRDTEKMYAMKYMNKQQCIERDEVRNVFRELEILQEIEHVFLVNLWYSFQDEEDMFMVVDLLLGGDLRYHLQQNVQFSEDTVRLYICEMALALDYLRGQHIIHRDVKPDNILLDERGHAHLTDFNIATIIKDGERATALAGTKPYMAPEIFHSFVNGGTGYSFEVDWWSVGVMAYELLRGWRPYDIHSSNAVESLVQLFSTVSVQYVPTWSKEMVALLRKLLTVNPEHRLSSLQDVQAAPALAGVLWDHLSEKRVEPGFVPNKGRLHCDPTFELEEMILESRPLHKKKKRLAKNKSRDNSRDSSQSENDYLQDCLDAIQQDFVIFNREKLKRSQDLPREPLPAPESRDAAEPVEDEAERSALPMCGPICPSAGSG
# Cyclin-dependent kinase 15 (Homo sapiens), sequence (Q96Q40 whole entry): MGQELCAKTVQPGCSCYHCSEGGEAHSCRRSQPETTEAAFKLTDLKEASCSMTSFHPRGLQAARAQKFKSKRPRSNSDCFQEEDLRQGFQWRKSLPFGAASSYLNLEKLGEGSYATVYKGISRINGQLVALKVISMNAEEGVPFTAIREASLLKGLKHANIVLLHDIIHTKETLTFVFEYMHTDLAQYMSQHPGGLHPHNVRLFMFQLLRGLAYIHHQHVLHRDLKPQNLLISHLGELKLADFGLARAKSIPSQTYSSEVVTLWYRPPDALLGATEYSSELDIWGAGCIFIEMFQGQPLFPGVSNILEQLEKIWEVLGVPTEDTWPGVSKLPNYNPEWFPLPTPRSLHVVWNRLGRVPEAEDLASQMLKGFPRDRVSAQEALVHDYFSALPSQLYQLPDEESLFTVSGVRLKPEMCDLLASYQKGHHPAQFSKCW
# Serine/threonine-protein kinase pim-2 (Homo sapiens), sequence (Q9P1W9 whole entry, looked up): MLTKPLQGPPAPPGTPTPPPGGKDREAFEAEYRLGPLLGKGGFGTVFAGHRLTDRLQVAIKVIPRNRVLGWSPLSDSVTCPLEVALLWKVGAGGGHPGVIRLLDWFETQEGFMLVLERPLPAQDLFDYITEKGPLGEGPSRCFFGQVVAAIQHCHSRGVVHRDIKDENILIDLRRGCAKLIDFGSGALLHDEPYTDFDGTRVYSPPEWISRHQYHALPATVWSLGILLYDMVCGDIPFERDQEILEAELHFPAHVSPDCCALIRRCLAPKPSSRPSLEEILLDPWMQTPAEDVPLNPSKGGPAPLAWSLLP
# Glycogen synthase kinase-3 alpha (Homo sapiens), sequence (P49840 2-483 limits assumed): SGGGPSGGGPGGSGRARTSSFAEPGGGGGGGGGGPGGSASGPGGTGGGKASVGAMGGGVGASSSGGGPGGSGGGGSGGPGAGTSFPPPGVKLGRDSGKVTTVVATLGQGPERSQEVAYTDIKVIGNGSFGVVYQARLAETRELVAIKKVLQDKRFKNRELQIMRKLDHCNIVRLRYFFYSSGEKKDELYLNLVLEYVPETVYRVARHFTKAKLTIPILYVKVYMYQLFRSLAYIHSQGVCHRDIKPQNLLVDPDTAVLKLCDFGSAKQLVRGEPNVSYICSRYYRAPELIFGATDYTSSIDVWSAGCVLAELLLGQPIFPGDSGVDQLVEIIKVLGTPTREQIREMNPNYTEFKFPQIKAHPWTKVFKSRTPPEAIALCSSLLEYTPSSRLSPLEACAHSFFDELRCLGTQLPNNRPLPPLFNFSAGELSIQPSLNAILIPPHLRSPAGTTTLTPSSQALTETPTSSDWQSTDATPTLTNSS
# BMP-2-inducible protein kinase (Homo sapiens), sequence (Q9NSY1 whole entry, looked up): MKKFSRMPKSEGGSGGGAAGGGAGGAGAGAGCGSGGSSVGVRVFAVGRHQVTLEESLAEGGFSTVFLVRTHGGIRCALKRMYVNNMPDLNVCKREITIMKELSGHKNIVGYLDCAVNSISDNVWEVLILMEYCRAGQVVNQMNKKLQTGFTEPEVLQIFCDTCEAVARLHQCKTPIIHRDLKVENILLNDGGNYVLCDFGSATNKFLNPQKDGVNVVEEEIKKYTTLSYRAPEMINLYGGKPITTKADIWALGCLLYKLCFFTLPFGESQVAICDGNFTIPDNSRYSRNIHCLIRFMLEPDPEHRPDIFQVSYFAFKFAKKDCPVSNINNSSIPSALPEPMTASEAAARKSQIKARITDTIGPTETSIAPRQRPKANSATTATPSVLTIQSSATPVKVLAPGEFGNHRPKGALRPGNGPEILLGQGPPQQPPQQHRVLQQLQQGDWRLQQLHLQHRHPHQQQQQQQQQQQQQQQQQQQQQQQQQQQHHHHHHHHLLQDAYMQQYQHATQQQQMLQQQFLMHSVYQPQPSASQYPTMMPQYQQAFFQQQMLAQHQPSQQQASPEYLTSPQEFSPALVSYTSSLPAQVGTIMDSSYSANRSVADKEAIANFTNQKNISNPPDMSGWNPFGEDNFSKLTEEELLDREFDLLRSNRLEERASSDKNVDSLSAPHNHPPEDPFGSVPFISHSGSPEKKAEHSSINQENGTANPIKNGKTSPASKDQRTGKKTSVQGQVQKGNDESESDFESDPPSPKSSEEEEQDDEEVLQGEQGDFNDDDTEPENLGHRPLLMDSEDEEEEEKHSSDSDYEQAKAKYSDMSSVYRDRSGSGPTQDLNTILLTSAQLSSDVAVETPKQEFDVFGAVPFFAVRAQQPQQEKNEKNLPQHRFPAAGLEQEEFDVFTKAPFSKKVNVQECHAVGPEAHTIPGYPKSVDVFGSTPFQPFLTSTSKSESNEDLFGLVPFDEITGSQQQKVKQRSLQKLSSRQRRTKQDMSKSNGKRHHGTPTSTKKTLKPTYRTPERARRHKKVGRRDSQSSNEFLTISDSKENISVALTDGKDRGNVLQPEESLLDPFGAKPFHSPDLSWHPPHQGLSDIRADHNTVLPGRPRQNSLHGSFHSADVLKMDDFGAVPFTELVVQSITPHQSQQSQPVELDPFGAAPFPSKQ
# Serine/threonine-protein kinase 25 (Homo sapiens), sequence (O00506 whole entry, looked up): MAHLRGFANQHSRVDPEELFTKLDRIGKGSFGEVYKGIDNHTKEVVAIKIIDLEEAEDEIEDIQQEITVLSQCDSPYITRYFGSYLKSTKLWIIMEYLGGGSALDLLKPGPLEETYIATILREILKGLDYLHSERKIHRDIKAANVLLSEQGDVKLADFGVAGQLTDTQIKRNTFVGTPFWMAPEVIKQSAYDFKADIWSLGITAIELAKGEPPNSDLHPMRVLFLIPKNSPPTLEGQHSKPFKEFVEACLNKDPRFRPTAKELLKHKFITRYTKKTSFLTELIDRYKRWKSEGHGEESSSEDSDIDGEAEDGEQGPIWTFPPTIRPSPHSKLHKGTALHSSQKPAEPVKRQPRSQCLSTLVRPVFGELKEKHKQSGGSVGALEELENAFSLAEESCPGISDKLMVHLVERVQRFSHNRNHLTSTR
SMILES,inhibition [1] [%],inhibition [2] [%],inhibition [3] [%],inhibition [4] [%],inhibition [5] [%],inhibition [6] [%],inhibition [7] [%],inhibition [8] [%],inhibition [9] [%],inhibition [10] [%],inhibition [11] [%]
CN1CCN(c2ccc(-c3cnc4c(c3)N(Cc3cc(Cl)ccc3Cl)CCN4)cn2)CC1,< 50,< 50,< 50,< 50,< 50,< 50,< 50,< 50,< 50,< 50,< 50
CN1CCN(c2ccc(-c3cnc4c(c3)N(Cc3cc(Cl)ccc3C(F)(F)F)CCN4)cn2)CC1,< 50,< 50,< 50,< 50,< 50,< 50,< 50,< 50,< 50,< 50,< 50
CN1CCN(c2ccc(-c3cnc4c(c3)N(Cc3c(F)ccc(F)c3Cl)CCN4)cn2)CC1,< 50,< 50,< 50,< 50,< 50,< 50,< 50,< 50,< 50,< 50,< 50
O=C(c1ccc(-c2cnc3c(c2)N(Cc2cc(Cl)ccc2C(F)(F)F)CCN3)cc1)N1CCC(N2CCCC2)CC1,–,< 50,84,–,< 50,< 50,< 50,< 50,< 50,–,< 50
COC1CCN(C(=O)c2ccc(-c3cnc4c(c3)N(Cc3cc(Cl)ccc3C(F)(F)F)CCN4)cc2)CC1,–,< 50,< 50,–,< 50,< 50,< 50,< 50,< 50,–,< 50
FC(F)(F)c1ccc(Cl)cc1CN1CCNc2ncc(-c3ccnc(N4CCNCC4)c3)cc21,< 50,< 50,< 50,< 50,< 50,< 50,< 50,< 50,< 50,< 50,76
CN1CCN(c2ccc(-c3cnc4c(c3)N(Cc3cc(F)ccc3F)CCN4)cn2)CC1,< 50,< 50,< 50,< 50,< 50,< 50,< 50,< 50,< 50,< 50,< 50
O=C(c1ccc(-c2cnc3c(c2)N(Cc2cc(Cl)ccc2C(F)(F)F)CCN3)cc1)N1CCCCC1,–,< 50,< 50,–,< 50,< 50,< 50,< 50,< 50,–,< 50
CC(=O)N1CCN(c2cc(-c3cnc4c(c3)N(Cc3cc(Cl)ccc3C(F)(F)F)CCN4)ccn2)CC1,< 50,< 50,< 50,< 50,< 50,< 50,< 50,< 50,< 50,< 50,< 50
O=C(O)c1ccc(-c2cnc3c(c2)N(Cc2cc(Cl)ccc2C(F)(F)F)CCN3)cc1,–,< 50,< 50,–,< 50,< 50,< 50,< 50,< 50,–,< 50
